Screening results (PubChem)
Rad51 HR inh: blocks human Rad51 in homologous recombination. Q06609. hRad51 DNA strand exchange, fluorescence dequenching. inhibition, % at 10 µM. 200,000 compounds, 0.085% hits;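 active means inhibition above 40% at the single screening dose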;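 further: 0% = DMSO control wells and 100% = blanks with heterologous ssDNA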
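Test system: preformed human Rad51 ssDNA filaments; also added: Donor/quencher-labelled 47-bp dsDNA substrate; doses: 10 µM final, single point; times: 37 °C 15-min filament assembly, 30-min compound preincubation, 15-min exchange; detection: FRET fluorescence dequenching, excitation 485 nm, emission 520 nm; read-out basis: Fluorescence-based percent inhibition, control- and blank-normalised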
TbHK1 inh: blocks Trypanosoma brucei hexokinase 1 activity; inhibition, % at 10 µM; AID 1430; recombinant TbHK1, G6PDH-coupled NADH A340; 220,000 compounds, 0.11% hits;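 active means inhibition of 50% or more in the single-dose primary screen; inactive means inhibition below 50%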
Mdm2 ligase inh: blocks human Mdm2 ubiquitin ligase activity; Q00987; cell-based MDM2 ubiquitination luciferase reporter, 2 h; 0 = plate control, 100 = twice control, blank-subtracted; signal enhancement, % at 5 µM; 210,000 compounds, 0.11% hits; AID 1230;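 active means signal enhancement of 30% or more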;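 further: luminescence tracks abundance of the self-degrading MDM2-luciferase fusion protein; higher signal means inhibition of MDM2 E3 ligase activity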
Target sequence (Q00987 whole entry, looked up, the tested form may be a part): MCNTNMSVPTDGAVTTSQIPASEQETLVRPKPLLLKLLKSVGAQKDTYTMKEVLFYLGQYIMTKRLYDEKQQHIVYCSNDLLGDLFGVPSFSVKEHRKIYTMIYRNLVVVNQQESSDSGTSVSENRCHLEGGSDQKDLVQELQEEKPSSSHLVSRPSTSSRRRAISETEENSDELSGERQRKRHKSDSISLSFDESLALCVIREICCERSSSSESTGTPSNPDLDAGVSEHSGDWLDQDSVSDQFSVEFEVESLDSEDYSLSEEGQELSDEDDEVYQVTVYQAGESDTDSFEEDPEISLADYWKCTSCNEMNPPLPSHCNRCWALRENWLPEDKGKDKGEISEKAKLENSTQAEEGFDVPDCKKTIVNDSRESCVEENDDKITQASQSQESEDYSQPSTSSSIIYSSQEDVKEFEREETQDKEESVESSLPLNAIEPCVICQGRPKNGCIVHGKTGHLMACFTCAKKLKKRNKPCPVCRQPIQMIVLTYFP
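Assay system: mammalian cells stably expressing self-ubiquitinating, self-degrading MDM2 E3–luciferase fusion. Quantity: 2000 cells in each well. Medium: DMEM culture medium. Compound dosing: single-point 5 µM. Timing: cell settling 4 h, compound treatment 2 h, both 37 °C. Technique: luciferase luminescence. Read-out basis: percent signal gain over controls, blank-subtracted. Benchmarks: plate controls and plate blanks.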
NCF1 inh: inhibitors of human p47phox binding; 220,000 compounds, 0.53% hits; p47phox/p22phox peptide binding, fluorescence polarization, 2 h; AID 1274; inhibition, % at 24.7 µM;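 active means inhibition above about 30%, limit read from the data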;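 further: 0% = p47phox with labelled peptide and 100% = labelled peptide alone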
Numbers without * were called inactive; . = no result shown. A selection: hits, their analogues and other compounds. The true share with any hit is near 0.75%.

SMILES | Rad51 HR inh | TbHK1 inh | Mdm2 ligase inh | NCF1 inh
CC(C)(C)c1cc(OS(C)(=O)=O)ccc1O | 2 | -6 | 0 | 32*
CCCCC(CC)C(=O)Oc1ccc(O)c(C(C)(C)C)c1 (stereo not drawn) | -6 | 15 | -14 | 1
Cn1nc(N)c2c(-c3ccc(Cl)cc3)c(C#N)c(N)nc21 | 5 | -22 | -10 | 62*
O=C(NC1CC1)C1=C[C@H](c2coc3ccccc3c2=O)C[C@H](OCc2ccc(CO)cc2)O1 | 7 | . | . | .
CCOC(=O)c1sc(=S)n(-c2ccccc2)c1N(C(C)=O)C(C)=O | 0 | -12 | 31* | 1
CCN1CCN(Cc2nc3c(c(=O)n(C)c(=O)n3C)n2CCc2ccccc2)CC1 | 2 | 2 | . | -10
Cc1cccc(C(=O)NC(=S)NNC(=O)c2cccs2)c1 | 2 | -19 | 6 | 1
CCCCc1c(C)c(C#N)c2[nH]c3ccccc3n2c1=O | -2 | -10 | -7 | -12
COc1ccc(C(=O)CN2C(=O)NC(C)(c3ccccc3)C2=O)cc1OC (stereo not drawn) | -7 | -6 | -1 | -14
OCC1(Cc2ccccc2)CCN(C2CCN(c3ccc(F)c(F)c3)CC2)CC1 | -4 | 2 | 14 | 1
O=C(CCc1nnc(-c2ccsc2)o1)N1CCc2c(Cl)cccc2C1 | 12 | 5 | -6 | 0
Cc1cccc(Cc2nnc(CCC(=O)N(C)C3CCOC3)o2)c1 (stereo not drawn) | -14 | -1 | -6 | -7
COc1ccc(CN(CCN(C)C)c2ccccn2)cc1 | -4 | -3 | . | -1
CCN(CC(=O)Nc1ccc(N2CCOCC2)cc1)Cc1nc2ccccc2c(=O)[nH]1 | 1 | -1 | 39* | -160
CC1=NN(c2cccc(C(=O)O)c2)C(=O)/C1=C\C=C\c1ccco1 | . | 22 | 36* | -14
Cn1cnc(S(=O)(=O)Nc2cc(-c3ccc(Cl)cc3)nn2C)c1 | 0 | 2 | -11 | 2
O=C(CCCOc1ccc(Cl)cc1Cl)N/N=C/c1ccccc1 | . | 2 | . | 51*
COCc1cc(C)nc2sc(C(=O)NCCO)c(-n3cccc3)c12 | 45* | 6 | -6 | -5
CCCS(=O)(=O)N1CCC(C(=O)N2CCCC2)CC1 | -2 | -1 | -9 | -15
Cc1ccc2nc(=O)c(NNc3ccccc3)cnc2c1 | . | -24 | -6 | 4
CCc1sc(/C=C(/C#N)C(N)=S)cc1[N+](=O)[O-] | -149 | -5 | -5 | 2
CC(C)n1cnc2c(N(C)c3ccccc3)nc(N(CCN(C)C)Cc3ccccc3)nc21 | -1 | 7 | 35* | -13
COc1ccccc1-c1cc(SC)c(C#N)c(=O)o1 | 2 | -10 | 36* | -24
CCN(CC)S(=O)(=O)c1ccc(/C=C/C(=O)Nc2ccc(N3CCOCC3)cc2)cc1 | 2 | -4 | -10 | -22
O=C(COc1cccc(Br)c1)N/N=C1\CCCc2ccccc21 | 2 | 2 | -2 | 5
SMILES | Rad51 HR inh | TbHK1 inh | Mdm2 ligase inh | NCF1 inh
CCOC(=O)c1nn(-c2ccc(F)cc2)c2nc(CC(C)C)c(C#N)c(=O)n12 | -11 | 2 | 35* | -10
O=C(NNS(=O)(=O)c1ccccc1[N+](=O)[O-])c1ccc(F)cc1 | -1 | 1 | 6 | 1
COc1ccc(C2C(CC(=O)O)=C(O)C(=O)N2c2ccccc2)cc1 (stereo not drawn) | 1 | -2 | 34* | -17
O=C(COc1cccc(Br)c1)NN=C1c2ccccc2-c2ccccc21 | -4 | -4 | -11 | 68*
CCCCOC(=O)c1ccc(NC(=O)c2c(OC)cccc2OC)cc1 | -3 | 4 | -5 | 37*
CCCCCCCC[n+]1cccc(C(=O)N(CC)CC)c1 | -4 | 17 | -6 | 0
COc1ccc(C(C)=O)cc1COC(=O)CNC(=O)c1ccc(Cl)cc1 | -5 | 8 | -21 | 194*
CCn1nc(C)c(NC(=O)/C=C/c2ccc(OC)c(COc3ccc(Cl)cc3Br)c2)c1C | . | -6 | -6 | 71*
CC(C)CC(NC(N)=O)C(=O)OCC(=O)Nc1ccc(OC(F)F)cc1 (stereo not drawn) | -6 | -2 | -11 | -3
O=C(O)CCc1ccc(-c2ccc(Br)cc2)n1CC(=O)O | 0 | -1 | 34* | -17
COc1ccc(C(=O)NCC(=O)N2CCc3ccccc3C2)cc1 | -5 | 7 | -10 | 79*
Cc1ccccc1NC(=O)NCC1CCCO1 (stereo not drawn) | 42* | 3 | -16 | -5
CCC(C)(C)c1ccc(OCCCC[n+]2cccc(C)c2C)c(C(C)(C)CC)c1 | 9 | 28 | -24 | 49*
